Experimental data as given in ChEMBL document CHEMBL4196177, “Synthesis, Evaluation, and Structure-Activity Relationship Study of Lanosterol Derivatives To Reverse Mutant-Crystallin-Induced Protein Aggregation” (J Med Chem, 2018).
Calls of active or inactive are those of the source.

Legend:
Type in all cases: cell-based
[1] = test system: T1, Alpha-crystallin A chain (Homo sapiens), P02489 [Y118D]; test: Inhibition of alpha-crystallin A Y118D mutant (unknown origin)-induced intracellular protein aggregation expressed in human HLE-B3 cells at 0.4 uM incubated for 6 to 8 hrs by fluorescence microscopy relative to untreated control
T1 sequence (whole entry): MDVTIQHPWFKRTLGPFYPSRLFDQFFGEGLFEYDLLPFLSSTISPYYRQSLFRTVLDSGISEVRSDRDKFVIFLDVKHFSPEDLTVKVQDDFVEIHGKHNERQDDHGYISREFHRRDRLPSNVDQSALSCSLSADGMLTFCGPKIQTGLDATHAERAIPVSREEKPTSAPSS

[2] = test system: T1, Alpha-crystallin A chain (Homo sapiens), P02489 [Y118D]; test: Inhibition of alpha-crystallin A Y118D mutant (unknown origin)-induced intracellular protein aggregation expressed in human HLE-B3 cells at 4 uM incubated for 6 to 8 hrs by fluorescence microscopy relative to untreated control
[3] = test system: T2, Gamma-crystallin D (Homo sapiens), P07320 [W43R]; test: Inhibition of gamma-crystallin D W43R mutant (unknown origin)-induced intracellular protein aggregation expressed in human HeLa cells at 0.4 uM incubated for 6 to 8 hrs by fluorescence microscopy relative to untreated control
T2 sequence (whole entry): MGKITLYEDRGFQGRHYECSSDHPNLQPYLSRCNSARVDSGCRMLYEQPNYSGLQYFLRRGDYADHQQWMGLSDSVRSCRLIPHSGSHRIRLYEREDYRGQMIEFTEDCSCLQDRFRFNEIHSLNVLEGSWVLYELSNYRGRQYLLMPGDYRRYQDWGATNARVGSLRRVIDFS

[4] = test system: T3, Gamma-crystallin C (Homo sapiens), P07315 [G129C]; test: Inhibition of gamma-crystallin C G129C mutant (unknown origin)-induced intracellular protein aggregation expressed in human HeLa cells at 4 uM incubated for 6 to 8 hrs by fluorescence microscopy relative to untreated control
T3 sequence (whole entry): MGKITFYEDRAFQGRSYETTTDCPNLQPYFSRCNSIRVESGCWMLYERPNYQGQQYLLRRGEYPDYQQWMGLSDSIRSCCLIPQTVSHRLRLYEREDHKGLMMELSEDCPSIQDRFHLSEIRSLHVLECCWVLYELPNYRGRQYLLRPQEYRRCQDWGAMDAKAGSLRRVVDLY

[5] = test system: T4, Beta-crystallin B2 (Homo sapiens), P43320 [V187E]; test: Inhibition of beta-crystallin B2 V187E mutant (unknown origin)-induced intracellular protein aggregation expressed in human HeLa cells at 0.4 uM incubated for 6 to 8 hrs by fluorescence microscopy relative to untreated control
T4 sequence (whole entry): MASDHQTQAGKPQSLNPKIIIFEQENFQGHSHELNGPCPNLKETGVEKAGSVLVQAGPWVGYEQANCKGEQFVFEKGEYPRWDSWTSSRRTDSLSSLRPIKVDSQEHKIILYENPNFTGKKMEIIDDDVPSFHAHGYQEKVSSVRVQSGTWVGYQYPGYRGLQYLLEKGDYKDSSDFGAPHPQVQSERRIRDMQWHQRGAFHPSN

[6] = test system: T4, Beta-crystallin B2 (Homo sapiens), P43320 [V187E]; test: Inhibition of beta-crystallin B2 V187E mutant (unknown origin)-induced intracellular protein aggregation expressed in human HeLa cells at 4 uM incubated for 6 to 8 hrs by fluorescence microscopy relative to untreated control
[7] = test system: T5, Alpha-crystallin B chain (Homo sapiens), P02511 [R120G]; test: Inhibition of alpha-crystallin B R120G mutant (unknown origin)-induced intracellular protein aggregation expressed in human HLE-B3 cells at 0.4 uM incubated for 6 to 8 hrs by fluorescence microscopy relative to untreated control
T5 sequence (whole entry): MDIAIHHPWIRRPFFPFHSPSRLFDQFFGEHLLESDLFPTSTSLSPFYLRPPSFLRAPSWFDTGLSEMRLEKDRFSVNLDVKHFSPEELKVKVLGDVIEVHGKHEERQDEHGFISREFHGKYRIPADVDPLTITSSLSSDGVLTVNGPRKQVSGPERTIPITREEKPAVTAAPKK
In short: (§1)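 Cells were transfected with mutant crystallin constructs using Lipofectamine 2000 and cultured for 16 h until the overexpressed mutants formed aggregates. Compounds were then added to the culture medium and incubated for 6~8 h. Aggregate dissolution was scored by fluorescence microscopy. For αB R120G, % inhibition at 0.4 and 4 µM was calculated against DMSO-treated cells; values are mean ± error.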

[8] = test system: T5, Alpha-crystallin B chain (Homo sapiens), P02511 [R120G]; test: Inhibition of alpha-crystallin B R120G mutant (unknown origin)-induced intracellular protein aggregation expressed in human HeLa cells at 4 uM incubated for 6 to 8 hrs by fluorescence microscopy relative to untreated control; in short: as §1
[9] = test system: T4, Beta-crystallin B2 (Homo sapiens), P43320 [V187E]; test: Inhibition of beta-crystallin B2 V187E mutant (unknown origin)-induced intracellular protein aggregation expressed in human HLE-B3 cells at 4 uM incubated for 6 to 8 hrs by fluorescence microscopy relative to untreated control
[10] = test system: T1, Alpha-crystallin A chain (Homo sapiens), P02489 [Y118D]; test: Inhibition of alpha-crystallin A Y118D mutant (unknown origin)-induced intracellular protein aggregation expressed in human HeLa cells at 4 uM incubated for 6 to 8 hrs by fluorescence microscopy relative to untreated control
[11] = test system: T3, Gamma-crystallin C (Homo sapiens), P07315 [G129C]; test: Inhibition of gamma-crystallin C G129C mutant (unknown origin)-induced intracellular protein aggregation expressed in human HLE-B3 cells at 4 uM incubated for 6 to 8 hrs by fluorescence microscopy relative to untreated control
[12] = test system: T5, Alpha-crystallin B chain (Homo sapiens), P02511 [R120G]; test: Inhibition of alpha-crystallin B R120G mutant (unknown origin)-induced intracellular protein aggregation expressed in human HLE-B3 cells at 4 uM incubated for 6 to 8 hrs by fluorescence microscopy relative to untreated control; in short: as §1
[13] = test system: T1, Alpha-crystallin A chain (Homo sapiens), P02489 [Y118D]; test: Inhibition of alpha-crystallin A Y118D mutant (unknown origin)-induced intracellular protein aggregation expressed in human HeLa cells at 0.4 uM incubated for 6 to 8 hrs by fluorescence microscopy relative to untreated control
[14] = test system: T4, Beta-crystallin B2 (Homo sapiens), P43320 [V187E]; test: Inhibition of beta-crystallin B2 V187E mutant (unknown origin)-induced intracellular protein aggregation expressed in human HLE-B3 cells at 0.4 uM incubated for 6 to 8 hrs by fluorescence microscopy relative to untreated control
[15] = test system: T3, Gamma-crystallin C (Homo sapiens), P07315 [G129C]; test: Inhibition of gamma-crystallin C G129C mutant (unknown origin)-induced intracellular protein aggregation expressed in human HLE-B3 cells at 0.4 uM incubated for 6 to 8 hrs by fluorescence microscopy relative to untreated control
[16] = test system: T2, Gamma-crystallin D (Homo sapiens), P07320 [W43R]; test: Inhibition of gamma-crystallin D W43R mutant (unknown origin)-induced intracellular protein aggregation expressed in human HeLa cells at 4 uM incubated for 6 to 8 hrs by fluorescence microscopy relative to untreated control
[17] = test system: T5, Alpha-crystallin B chain (Homo sapiens), P02511 [R120G]; test: Inhibition of alpha-crystallin B R120G mutant (unknown origin)-induced intracellular protein aggregation expressed in human HeLa cells at 0.4 uM incubated for 6 to 8 hrs by fluorescence microscopy relative to untreated control; in short: as §1
[18] = test system: T2, Gamma-crystallin D (Homo sapiens), P07320 [W43R]; test: Inhibition of gamma-crystallin D W43R mutant (unknown origin)-induced intracellular protein aggregation expressed in human HLE-B3 cells at 4 uM incubated for 6 to 8 hrs by fluorescence microscopy relative to untreated control
[19] = test system: T2, Gamma-crystallin D (Homo sapiens), P07320 [W43R]; test: Inhibition of gamma-crystallin D W43R mutant (unknown origin)-induced intracellular protein aggregation expressed in human HLE-B3 cells at […] incubated for 6 to 8 hrs by fluorescence microscopy relative to untreated control
[20] = test system: T3, Gamma-crystallin C (Homo sapiens), P07315 [G129C]; test: Inhibition of gamma-crystallin C G129C mutant (unknown origin)-induced intracellular protein aggregation expressed in human HeLa cells at 0.4 uM incubated for 6 to 8 hrs by fluorescence microscopy relative to untreated control

Measured: inhibition

C[C@H](CCCC(C)(C)O)[C@H]1CC[C@@]2(C)C3=C(CC[C@]12C)[C@@]1(C)CC[C@H](O)C(C)(C)[C@@H]1CC3
active: [1] | [2] | [3] | [4] | [5] | [6] | [7] | [8] | [9] | [10] | [11] | [12] | [13] | [14] | [15] | [16] | [17] | [18] | [19] | [20]
